# In ChEMBL document CHEMBL1125823, “2-Phenylindole-linked [2-(aminoalkyl)pyridine]dichloroplatinum(II): complexes with a selective action on estrogen receptor positive mammary tumors” (1991):
# Columns and labels:
# MCF7 [1] = assay: Effect on [3H]thymidine incorporation into estrogen receptor positive MCF-7 human breast cancer cells at 1x10E-6M; assay type: functional
# How it was run: (§1)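 MCF-7 cells were grown in MEM with charcoal-treated 5% newborn calf serum and phenol red, then treated with compounds in 0.1% DMF (renewed on day 4) alongside DMF controls. They were labeled 3 days later with 1 µCi [³H]thymidine per well for 2 h, and incorporated radioactivity per dish was measured; mean of six dishes ± SD; % T/C.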
# [2] = target: T1, Estrogen receptor (Mus musculus) (UniProt O08537+P19785); assay: Percent inhibition of estrone stimulated uterotrophic effect in mice at 15 ug; assay type: functional
# How it was run: (§2)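 Immature mice given test compound per animal sc on three consecutive days together with 0.4 μg estrone/animal/day. Killed 24 h after last injection; uteri fixed in Bouin, dried 100 °C 24 h and weighed. Inhibition = 100 − [(W_S,T − W_V)/(W_S − W_V) × 100] using relative uterus weights; 6-10 animals; Wilcoxon-Mann-Whitney U test.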
# Target sequence in this assay (O08537 whole entry, looked up): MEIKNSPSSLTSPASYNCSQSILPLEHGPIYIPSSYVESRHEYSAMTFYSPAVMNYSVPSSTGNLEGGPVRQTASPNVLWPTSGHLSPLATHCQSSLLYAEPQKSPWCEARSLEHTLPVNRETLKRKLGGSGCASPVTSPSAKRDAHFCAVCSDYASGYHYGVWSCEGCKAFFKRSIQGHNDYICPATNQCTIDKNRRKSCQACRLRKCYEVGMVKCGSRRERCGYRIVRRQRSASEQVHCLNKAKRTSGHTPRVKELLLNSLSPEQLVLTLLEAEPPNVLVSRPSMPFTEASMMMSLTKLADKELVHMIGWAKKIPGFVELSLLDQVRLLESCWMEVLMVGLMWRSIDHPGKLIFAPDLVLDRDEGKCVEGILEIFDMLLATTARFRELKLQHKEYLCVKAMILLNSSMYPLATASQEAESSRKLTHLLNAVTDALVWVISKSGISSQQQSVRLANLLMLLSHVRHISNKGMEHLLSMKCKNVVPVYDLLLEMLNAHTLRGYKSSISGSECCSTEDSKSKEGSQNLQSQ
# Target sequence in this assay (P19785 whole entry, looked up): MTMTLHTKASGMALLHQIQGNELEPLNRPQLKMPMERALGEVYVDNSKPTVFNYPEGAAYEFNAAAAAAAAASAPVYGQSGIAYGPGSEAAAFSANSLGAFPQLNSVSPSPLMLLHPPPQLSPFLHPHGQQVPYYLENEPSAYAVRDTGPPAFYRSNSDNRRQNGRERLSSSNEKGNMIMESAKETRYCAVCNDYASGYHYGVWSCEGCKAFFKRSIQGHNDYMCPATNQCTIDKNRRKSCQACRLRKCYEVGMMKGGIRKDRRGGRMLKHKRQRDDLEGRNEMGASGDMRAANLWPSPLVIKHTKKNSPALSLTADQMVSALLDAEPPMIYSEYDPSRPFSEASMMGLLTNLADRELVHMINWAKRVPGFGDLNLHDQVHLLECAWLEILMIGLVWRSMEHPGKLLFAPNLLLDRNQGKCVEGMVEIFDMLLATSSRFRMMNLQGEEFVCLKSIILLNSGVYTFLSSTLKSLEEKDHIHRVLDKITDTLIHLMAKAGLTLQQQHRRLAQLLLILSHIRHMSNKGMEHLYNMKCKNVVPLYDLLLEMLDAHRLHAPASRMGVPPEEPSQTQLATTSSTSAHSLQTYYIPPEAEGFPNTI
# [3] = target: T1, Estrogen receptor (Mus musculus); assay: Anti-uterotrophic effect in mice as relative uterine weight(mg) at 150 ug; assay type: functional
# How it was run: (§3)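 Immature mice received the compound sc per animal on three consecutive days, alone or with 0.4 µg estrone per animal per day. Uteri were taken 24 h after the last injection, Bouin-fixed, dried at 100 °C for 24 h and weighed. Relative uterus weight = dry weight (mg)/body weight (g) × 100; mean of 6-10 animals ± SD; Mann-Whitney U test.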
# Target sequence in this assay (O08537 whole entry, looked up): as the sequence (O08537 whole entry, looked up) above
# Target sequence in this assay (P19785 whole entry, looked up): as the sequence (P19785 whole entry, looked up) above
# [4] = target: T1, Estrogen receptor (Mus musculus); assay: Percent inhibition of estrone stimulated uterotrophic effect in mice at 150 ug; assay type: functional; how it was run: as §2
# Target sequence in this assay (O08537 whole entry, looked up): as the sequence (O08537 whole entry, looked up) above
# Target sequence in this assay (P19785 whole entry, looked up): as the sequence (P19785 whole entry, looked up) above
# [5] = target: T1, Estrogen receptor (Mus musculus); assay: Anti-uterotrophic effect in mice as relative uterine weight(mg) at 15 ug; assay type: functional; how it was run: as §3
# Target sequence in this assay (O08537 whole entry, looked up): as the sequence (O08537 whole entry, looked up) above
# Target sequence in this assay (P19785 whole entry, looked up): as the sequence (P19785 whole entry, looked up) above
# [6] = target: T1, Estrogen receptor (Mus musculus); assay: Uterotrophic effect in mice as relative uterine weight(mg) at 15 ug (control = 14.6+/-2.7); assay type: functional, tissue-based
# How it was run: (§4)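 Immature mice dosed sc per animal on three consecutive days; vehicle controls. Killed and weighed 24 h after last injection; uteri fixed in Bouin solution 2 h, washed with alcoholic LiCl, dried at 100 °C for 24 h. Relative uterus weight = uterine dry weight (mg)/body weight (g) × 100; mean of 6-10 animals ± SD.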
# Target sequence in this assay (O08537 whole entry, looked up): as the sequence (O08537 whole entry, looked up) above
# Target sequence in this assay (P19785 whole entry, looked up): as the sequence (P19785 whole entry, looked up) above
# MCF7 [7] = assay: Effect on Estrogen receptor positive MCF-7 human breast cancer cell proliferation at 1x10E-6M (control = 62.3+/-8.8); assay type: functional
# How it was run: (§5)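 MCF-7 cells were kept in MEM with 5% charcoal-treated newborn calf serum and phenol red for 2 weeks, then about 2×10^4 cells were plated per well. Compounds in 0.1% DMF were added 2 days later and renewed on day 4; DMF alone served as control. Coulter cell counts were taken on day 5; mean of six dishes ± SD; % T/C.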
# MCF7 [8] = assay: Effect on [3H]thymidine incorporation into estrogen receptor positive MCF-7 human breast cancer cells at 1x10E-6M (control = 43.4+/-1.8); assay type: functional; how it was run: as §1
# MCF7 [9] = assay: Effect on [3H]thymidine incorporation into estrogen receptor positive MCF-7 human breast cancer cells at 5x10E-6M (control = 43.4+/-1.8); assay type: functional
# How it was run: (§6)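 MCF-7 cells in improved MEM with glutamine, gentamycin and 5% newborn calf serum, switched to charcoal-treated serum two weeks ahead; phenol red present; 37 °C, 5% CO2. About 2×10^4 cells plated per well; compound in 0.1% DMF added 2 days later, renewed on day 4; labelled 3 days later with 1 μCi [3H]thymidine per well for 2 h; cpm/dish, mean of six dishes ± SD.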
# MCF7 [10] = assay: Effect on [3H]thymidine incorporation into estrogen receptor positive MCF-7 human breast cancer cells at 5x10E-6M; assay type: functional; how it was run: as §6
# MCF7 [11] = assay: Effect on Estrogen receptor positive MCF-7 human breast cancer cell proliferation at 1x10E-6M; assay type: functional; how it was run: as §5
# MCF7 [12] = assay: Effect on Estrogen receptor positive MCF-7 human breast cancer cell proliferation at 5x10E-6M (control = 62.3+/-8.8); assay type: functional; how it was run: as §5
# MCF7 [13] = assay: Effect on Estrogen receptor positive MCF-7 human breast cancer cell proliferation at 5x10E-6M; assay type: functional; how it was run: as §5
# [14] = target: T1, Estrogen receptor (Mus musculus); assay: Uterotrophic effect in mice as relative uterine weight(mg) at 150 ug (control = 14.6+/-2.7); assay type: functional, tissue-based; how it was run: as §4
# Target sequence in this assay (O08537 whole entry, looked up): as the sequence (O08537 whole entry, looked up) above
# Target sequence in this assay (P19785 whole entry, looked up): as the sequence (P19785 whole entry, looked up) above
# MCF7 [15] = assay: Effect on Estrogen receptor positive MCF-7 human breast cancer cell proliferation at 5x10E-6M (control = 66.9+/-7.0); assay type: functional; how it was run: as §5
# MCF7 [16] = assay: Effect on Estrogen receptor positive MCF-7 human breast cancer cell proliferation at 1x10E-6M (control = 66.9+/-7.0); assay type: functional; how it was run: as §5
# [17] = target: T1, Estrogen receptor (Mus musculus); assay: Uterotrophic effect in mice as relative uterine weight(mg) at 15 ug (control = 12.3+/-3.7); assay type: functional, tissue-based; how it was run: as §4
# MCF7 [18] = assay: Effect on [3H]thymidine incorporation into estrogen receptor positive MCF-7 human breast cancer cells at 1*10^-6 M (control = 28.2+/-3.0); assay type: functional; how it was run: as §1
# MCF7 [19] = assay: Effect on [3H]thymidine incorporation into estrogen receptor positive MCF-7 human breast cancer cells at 5x10E-6M (control = 28.2+/-3.0); assay type: functional; how it was run: as §6
# [20] = target: T1, Estrogen receptor (Mus musculus); assay: Uterotrophic effect in mice as relative uterine weight(mg) at 150 ug (control = 12.3+/-3.7); assay type: functional, tissue-based; how it was run: as §4
# Mus musculus [21] = species: Mus musculus; assay: Anti-tumor activity in hormone-dependent transplant MXT mammary tumor bearing mice at 1.5 mg (control=534+/-652); assay type: functional, organism-based
# [22] = target: T1, Estrogen receptor (Mus musculus); assay: Anti-uterotrophic effect in hormone-dependent transplant MXT bearing mice as relative uterine weight in treated and control mice at 1.5 mg; assay type: functional
# Target sequence in this assay (P19785 whole entry, looked up, chain 1 of 2): as the sequence (P19785 whole entry, looked up) above
# Target sequence in this assay (O08537 whole entry, looked up, chain 2 of 2): as the sequence (O08537 whole entry, looked up) above
# Mus musculus [23] = species: Mus musculus; assay: Relative tumor weight in treated compared to control mice bearing hormone-dependent transplanted MXT mammary tumors at 1.5 mg; assay type: functional, organism-based
# [24] = target: T1, Estrogen receptor (Mus musculus); assay: Anti-uterotrophic effect in hormone-dependent transplant MXT bearing mice as relative uterine weight in treated and control mice at 20 mg (control=100+/-24); assay type: functional
# Target sequence in this assay (P19785 whole entry, looked up, chain 1 of 2): as the sequence (P19785 whole entry, looked up) above
# Target sequence in this assay (O08537 whole entry, looked up, chain 2 of 2): as the sequence (O08537 whole entry, looked up) above
# Mus musculus [25] = species: Mus musculus; assay: Relative tumor weight in treated compared to control mice bearing hormone-dependent transplanted MXT mammary tumors at 20 mg; assay type: functional, organism-based
# Mus musculus [26] = species: Mus musculus; assay: Anti-tumor activity in hormone-dependent transplant MXT mammary tumor bearing mice at 20 mg (control=388+/-269); assay type: functional, organism-based
# [27] = target: T1, Estrogen receptor (Mus musculus); assay: Anti-uterotrophic effect in mice as relative uterine weight(mg) at 250 ug; assay type: functional; how it was run: as §3
# Target sequence in this assay (P19785 whole entry, looked up, chain 1 of 2): as the sequence (P19785 whole entry, looked up) above
# Target sequence in this assay (O08537 whole entry, looked up, chain 2 of 2): as the sequence (O08537 whole entry, looked up) above
# [28] = target: T1, Estrogen receptor (Mus musculus); assay: Uterotrophic effect in mice as relative uterine weight(mg) at 25 ug (control = […]+/-1.7); assay type: functional, tissue-based
# Target sequence in this assay (P19785 whole entry, looked up, chain 1 of 2): as the sequence (P19785 whole entry, looked up) above
# Target sequence in this assay (O08537 whole entry, looked up, chain 2 of 2): as the sequence (O08537 whole entry, looked up) above
# [29] = target: T1, Estrogen receptor (Mus musculus); assay: Uterotrophic effect in mice as relative uterine weight(mg) at 250 ug (control = […]+/-1.7); assay type: functional, tissue-based
# Target sequence in this assay (P19785 whole entry, looked up, chain 1 of 2): as the sequence (P19785 whole entry, looked up) above
# Target sequence in this assay (O08537 whole entry, looked up, chain 2 of 2): as the sequence (O08537 whole entry, looked up) above
# Mus musculus [30] = species: Mus musculus; assay: Anti-tumor activity in hormone-dependent transplant MXT mammary tumor bearing mice at 8.8 mg (control=388+/-269); assay type: functional
# Mus musculus [31] = species: Mus musculus; assay: Relative tumor weight in treated compared to control mice bearing hormone-dependent transplanted MXT mammary tumors at 8.8mg; assay type: functional
molecule,measurement,setting,value
Cc1c(-c2ccc(O)cc2)n(CCCCNCc2ccccn2)c2ccc(O)cc12,T/C,MCF7 [1],87%
same,inhibition,[2],4%
same,Relative uterus weight,[3],44 mg
same,inhibition,[4],25%
same,Relative uterus weight,[5],52.2 mg
same,Relative uterus weight,[6],22.1 mg
same,Cell no/dish,MCF7 [7],598000
same,Activity,MCF7 [8],37800
same,Activity,MCF7 [9],33100
same,T/C,MCF7 [10],76%
same,T/C,MCF7 [11],96%
same,Cell no/dish,MCF7 [12],452000
same,T/C,MCF7 [13],73%
same,Relative uterus weight,[14],15 mg
Cc1c(-c2ccc(O)cc2)n(CCCCCNCc2ccccn2)c2ccc(O)cc12,T/C,MCF7 [1],76%
same,Cell no/dish,MCF7 [15],287000
same,inhibition,[2],9%
same,Cell no/dish,MCF7 [16],430000
same,Relative uterus weight,[3],44 mg
same,inhibition,[4],5%
same,Relative uterus weight,[5],42.6 mg
same,Relative uterus weight,[17],16.4 mg
same,Activity,MCF7 [18],21600
same,Activity,MCF7 [19],18900
same,Relative uterus weight,[20],13.3 mg
same,T/C,MCF7 [10],67%
same,T/C,MCF7 [11],64%
same,T/C,MCF7 [13],43%
CISPLATIN,Tumor weight,Mus musculus [21],64 mg
same,T/C,[22],76%
same,T/C,Mus musculus [23],12%
[5-hydroxy-3-methyl-2-(4-hydroxyphenyl)-1-[omega-[(2-pyridylmethyl(1-ethyl))amino]hexyl]indole]dichloroplatinum (II) complex,T/C,[24],104%
same,T/C,Mus musculus [25],21%
same,Tumor weight,Mus musculus [26],80 mg
same,Relative uterus weight,[27],48 mg
same,Relative uterus weight,[28],20.2 mg
same,Relative uterus weight,[29],35.7 mg
CC/C(=C(\c1ccccc1)c1ccc(OCCN(C)C)cc1)c1ccccc1 [TAMOXIFEN],Tumor weight,Mus musculus [30],114 mg
same,T/C,Mus musculus [31],29%
